Read-outs that look alike come from different tables or passages of the source. Marks after values point to notes of the source that are not given here. Values belong to the molecule of their own block, whether it stands above or below them.
Legend:
[1] = type: in vivo, human
How it was run: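 Heparinised plasma was taken predose and at 0.5–48 h, spun within 30 min and stored at −70 °C. Parent and metabolite were measured by SPE LC–MS/MS; noncompartmental AUC, with ANOVA on log values giving geometric-mean ratio and 90% CI.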

OAT3 [2] = details: stated in introduction, no reference given; cited from earlier work
[3] = no reference given, cited from earlier work; for Apparent clearance: prior studies
BCRP = details: in vitro, no reference printed, cited from earlier work
[4] = cited from earlier work
P-glycoprotein (P-gp) [5] = details: read-out: IC50 (P-gp inhibition); in vitro, weak inhibitor; cited from earlier work
MRP3 = details: read-out: IC50 (MRP3 inhibition); weak inhibitor; no reference given; cited from earlier work
[6] = tested on: organic anion transporter (OAT)1; details: stated in introduction, no reference given; cited from earlier work
OATP1B3 [7] = details: stated in introduction, no reference given; cited from earlier work
[8] = Steady-state plasma pharmacokinetics of apremilast alone; type: in vivo, human; details: for CLss/F / Cmin: steady-state
How it was run: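 Test compound was given at 30 mg Q12h for 12 doses, with a single co-drug dose added on Day 8. Citrated plasma was sampled predose and at 0.5–12 h after the morning dose on Days 7 and 8, then assayed by liquid-liquid extraction LC–MS/MS. Noncompartmental AUC0–τ and Cmax were derived, with ANOVA on log values (treatment fixed, subject random), geometric-mean ratio with 90% CI, and Hodges–Lehmann tmax.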

[9] = tested on: organic cation transporter (OCT)2; details: stated in introduction, no reference given; cited from earlier work
OATP1B1 = details: read-out: IC50 (OATP1B1 inhibition); weak inhibitor; no reference given; cited from earlier work
MRP4 = details: stated in introduction, no reference given; cited from earlier work
OAT3 [10] = details: stated in introduction, no reference given; cited from earlier work; remark: listed apart in the source
P-glycoprotein (P-gp) [11] = details: in vitro; cited from earlier work
OATP1B3 [12] = details: stated in introduction, no reference given; cited from earlier work; remark: listed apart in the source
[13] = tested on: breast cancer resistance protein (BCRP); details: stated in introduction, no reference given; cited from earlier work
OAT1 = details: read-out: IC50 (OAT1 inhibition); weak inhibitor; no reference given; cited from earlier work
OCT2 = details: stated in introduction, no reference given; cited from earlier work
MRP2 = details: in vitro, no reference printed, cited from earlier work
[14] = tested on: multidrug resistance protein (MRP)1; details: stated in introduction, no reference given; cited from earlier work
[15] = tested on: organic anion transporting polypeptide (OATP)1B1; details: stated in introduction, no reference given; cited from earlier work
[16] = healthy subjects, Apremilast 30 mg BID; cited from earlier work
[17] = 7-OH MTX in plasma after MTX 10 mg oral + Apremilast 30 mg Q12H (Day 8), N = 1
[18] = 7-OH MTX in plasma after MTX 10 mg oral alone (Day 1), N = 1
[19] = 7-OH MTX in plasma after MTX 12.5 mg oral + Apremilast 30 mg Q12H (Day 8), N = 1
[20] = 7-OH MTX in plasma after MTX 12.5 mg oral alone (Day 1), N = 1
[21] = 7-OH MTX in plasma after MTX 17.5 mg oral + Apremilast 30 mg Q12H (Day 8), N = 1
[22] = 7-OH MTX in plasma after MTX 17.5 mg oral alone (Day 1), N = 1
[23] = 7-OH MTX in plasma, ANOVA, N = 15
[24] = 7-OH MTX in plasma, all dose groups, N = 15, acceptance range 80–125%
[25] = Apremilast 30 mg Q12H alone (Day 7), plasma, N = 15, arithmetic mean (SD)
[26] = both, human, plasma, oral, 30 mg

- AUC0–t [1, 17]: 620 ng·h/mL
- AUC0–∞ [1, 17]: 650 ng·h/mL
- Cmax [1, 17]: 32.9 ng/mL
- t1/2 [1, 17]: 10.9 h
- tmax [1, 17]: 6.00 h
- AUC0–t [1, 18]: 430 ng·h/mL
- AUC0–∞ [1, 18]: 460 ng·h/mL
- Cmax [1, 18]: 21.0 ng/mL
- t1/2 [1, 18]: 11.9 h
- tmax [1, 18]: 5.98 h
- AUC0–t [1, 19]: 1,670 hr ng/mL
- AUC0–∞ [1, 19]: 1,820 hr ng/mL
- Cmax [1, 19]: 72.8 ng/mL
- t1/2 [1, 19]: 12.0 h
- tmax [1, 19]: 6.00 h
- AUC0–t [1, 20]: 1,220 hr ng/mL
- AUC0–∞ [1, 20]: 1,370 hr ng/mL
- Cmax [1, 20]: 52.8 ng/mL
- t1/2 [1, 20]: 14.2 h
- tmax [1, 20]: 6.00 h
- tmax ([1]; 7-OH MTX in plasma after MTX 15 mg oral alone (Day 1), N = 6, median (range)): 7.52 (6.00–12.00) hr
- AUC0–t [1, 21]: 1,170 hr ng/mL
- AUC0–∞ [1, 21]: 1,290 hr ng/mL
- Cmax [1, 21]: 48.9 ng/mL
- t1/2 [1, 21]: 12.2 h
- tmax [1, 21]: 9.00 h
- AUC0–t [1, 22]: 1,170 hr ng/mL
- AUC0–∞ [1, 22]: 1,300 hr ng/mL
- Cmax [1, 22]: 45.4 ng/mL
- t1/2 [1, 22]: 13.0 h
- tmax [1, 22]: 6.00 h
- tmax ([1]; 7-OH MTX in plasma after MTX 20 mg oral alone (Day 1), N = 6, median (range)): 7.54 (5.95–9.00) hr
- Intra-subject CV% of AUC0–t [1, 23]: 19.89%
- Intra-subject CV% of AUC0–∞ [1, 23]: 19.34%
- Intra-subject CV% of Cmax [1, 23]: 17.84%
- tmax median difference (“MTX + Apremilast” − “MTX”) ([1]; 7-OH MTX in plasma, all dose groups, N = 15, Hodges–Lehmann): 0.005 ^c hr
- AUC0–t ratio of geometric means (“methotrexate + apremilast”/“methotrexate”) [1, 24]: 98.59
- AUC0–∞ ratio of geometric means (“methotrexate + apremilast”/“methotrexate”) [1, 24]: 98.24
- Cmax ratio of geometric means (“methotrexate + apremilast”/“methotrexate”) [1, 24]: 104.01
Structure (SMILES): CN(Cc1nc2c(N)nc(N)nc2[nH]c1=O)c1ccc(C(=O)N[C@@H](CCC(=O)O)C(=O)O)cc1 [7-OH MTX, 7-hydroxy methotrexate]
- 90% CI for Cmax, AUC0–t and AUC0–∞ versus FDA acceptance range of 80–125% ([1]; 7-hydroxy methotrexate, methotrexate with versus without apremilast): within the acceptance range for equivalency

- CLss/F ([8]; Apremilast 30 mg Q12H + MTX (Day 8), plasma, N = 13, arithmetic mean, excludes data with R^2 < 0.9): 156 ^b (86.3) mL/min
- Cmin ([8]; Apremilast 30 mg Q12H + MTX (Day 8), plasma, N = 15, arithmetic mean (SD)): 242 (153) ng/mL
- CLss/F [8, 25]: 153 (78.6) mL/min
- Cmin [8, 25]: 248 (153) ng/mL
- tmax median difference (“APR + MTX” − “APR”) ([8]; apremilast in plasma, 30 mg Q12H, N = 15, Hodges–Lehmann): 0 ^c hr
- Cmax ratio of geometric means (“methotrexate + apremilast”/“apremilast”) ([8]; apremilast in plasma, 30 mg Q12H, N = 15, acceptance range 80–125%): 95.00
- AUC0–τ ratio of geometric means (“methotrexate + apremilast”/“apremilast”) ([8]; apremilast in plasma, 30 mg Q12H, acceptance range 80–125%): 99.30
- Intra-subject CV% of AUC0–τ ([8]; apremilast in plasma, ANOVA): 9.66%
- Intra-subject CV% of Cmax ([8]; apremilast in plasma, ANOVA, N = 15): 12.07%
- AUC [8, 26]: 4110 ng·h/mL
- Cmax [8, 26]: 584 ng/mL
- tmax [8, 26]: 2 h
Structure (SMILES): CCOc1cc([C@@H](CS(C)(=O)=O)N2C(=O)c3cccc(NC(C)=O)c3C2=O)ccc1OC [APR, apremilast]
- Substrate of OAT3 (OAT3 [2]): not a substrate
- Time by which steady-state is achieved ([3]; healthy volunteer studies, Apremilast administered BID): ≤ 36 h
- Apparent clearance ([3]; in healthy subjects): ~10 L/h
- Apparent clearance ([3]; in patients): 8.7 L/h
- Inhibition of BCRP (BCRP; listed as Apremilast): does not inhibit
- Inhibition of BCRP (BCRP; listed as apremilast): not an inhibitor
- Oral bioavailability ([4]; in humans): ~73%
- Excreted unchanged in urine ([4]; orally administered): less than 3%
- IC50 (P-glycoprotein (P-gp) [5]): > 50 µM
- IC50 (MRP3): > 10 µM
- Substrate of OAT1 [6]: not a substrate
- Substrate of OATP1B3 (OATP1B3 [7]): not a substrate
- 90% CI for Cmax and AUCtau versus FDA acceptance range of 80–125% ([8]; apremilast with versus without methotrexate): within the acceptance range for equivalency
- Substrate of OCT2 [9]: not a substrate
- IC50 (OATP1B1): > 10 µM
- Inhibition of MRP4 (MRP4): does not inhibit
- Inhibition of OAT3 (OAT3 [10]): does not inhibit
- Substrate of P-gp (P-glycoprotein (P-gp) [11]): substrate
- Inhibition of OATP1B3 (OATP1B3 [12]): does not inhibit
- Substrate of BCRP [13]: not a substrate
- IC50 (OAT1): > 10 µM
- Inhibition of OCT2 (OCT2): does not inhibit
- Inhibition of MRP2 (MRP2; listed as Apremilast): does not inhibit
- Inhibition of MRP2 (MRP2; listed as apremilast): not an inhibitor
- Inhibition of MRP1 [14]: does not inhibit
- Substrate of OATP1B1 [15]: not a substrate

Structure (SMILES): CCOc1cc(C(CS(C)(=O)=O)N2C(=O)c3cccc(NC(C)=O)c3C2=O)ccc1OC1OC(C(=O)O)C(O)C(O)C1O (centres unmarked) [M12]
- AUC relative to Apremilast [16]: approximately 1.7 fold
- Cmax relative to Apremilast [16]: ~1.25 fold
